Experimental data published in ChEMBL document CHEMBL2057185, “Analogs of N'-hydroxy-N-(4H,5H-naphtho[1,2-d]thiazol-2-yl)methanimidamide inhibit Mycobacterium tuberculosis methionine aminopeptidases” (Bioorg Med Chem, 2012).
Converted amounts (≈) assume the structure as drawn. The source made the active and inactive calls. The calls are words filed in the database; no cut-off is given here.

Tests used:
[1] = Inhibition of Mycobacterium tuberculosis N-terminal His6-tagged MetAP1C using methionylprolyl-p-nitroanilide as substrate incubated for 20 mins prior to substrate addition measured for 20 mins by spectrophotometry in presence of Mn2+
Method in brief: (§1)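 Coupled colorimetric assay in 40 mM HEPES pH 7.5, 100 mM NaCl, 10 µM CoCl₂ or MnCl₂. Enzyme was 200 nM MetAP1a or 100 nM MetAP1c, with 1.5 U/mL Bacillus coagulans proline aminopeptidase as coupling enzyme. Eleven inhibitor levels (0.049–50 µM) were preincubated 20 min at room temperature. Met-Pro-pNA was added to 600 µM final, and A405 was followed 20 min against DMSO wells. IC50 came from nonlinear regression, averaging ≥3 independent triplicate experiments ± SD.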

[2] = Inhibition of Mycobacterium tuberculosis C-terminal His6-tagged MetAP1A using methionylprolyl-p-nitroanilide as substrate incubated for 20 mins prior to substrate addition measured for 20 mins by spectrophotometry in presence of Mn2+; method in brief: as §1
[3] = Inhibition of Mycobacterium tuberculosis N-terminal His6-tagged MetAP1C using methionylprolyl-p-nitroanilide as substrate incubated for 20 mins prior to substrate addition measured for 20 mins by spectrophotometry in presence of Co2+; method in brief: as §1
[4] = Inhibition of Mycobacterium tuberculosis C-terminal His6-tagged MetAP1A using methionylprolyl-p-nitroanilide as substrate incubated for 20 mins prior to substrate addition measured for 20 mins by spectrophotometry in presence of Co2+; method in brief: as §1
[5] = system: Mycobacterium tuberculosis; assay: Antimycobacterial activity against Mycobacterium tuberculosis H37Rv after 2 weeks; assay type: functional; conditions: 336 h
Method in brief: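 Each well received log-phase M. tuberculosis H37Rv diluted to ≈10⁶ CFU/mL in 7H9. An uninoculated sterile control was included. Plates were sealed and incubated 37 °C for two weeks.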

[6] = Chemical stability of the compound in Middlebrook 7H9 broth at 200 ug/mL after 10 days by HPLC analysis; assay type: physicochemical; conditions: 240 h
[7] = Co2+ chelation activity of the compound at 10 uM; assay type: functional
Method in brief: (§2)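 UV-vis spectra were recorded for compounds at 10 µM in MetAP assay buffer, with and without 10 µM cobalt or manganese chloride.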

[8] = Mn2+ chelation activity of the compound at 10 uM; assay type: functional; method in brief: as §2
[9] = system: Mycobacterium tuberculosis; assay: Antimycobacterial activity against Mycobacterium tuberculosis H37Rv ATCC 27294 after 7 days by microplate alamar blue assay; assay type: functional; conditions: H37Rv ATCC 27294, 168 h
[10] = Inhibition of Mycobacterium tuberculosis MetAP1C expressed in Escherichia coli using Met-AMC as substrate in presence of Mn2+
[11] = Inhibition of Mycobacterium tuberculosis MetAP1A expressed in Escherichia coli using Met-AMC as substrate in presence of Mn2+

| Compound | IC50 [1] [µM] | IC50 [2] [µM] | IC50 [3] [µM] | IC50 [4] [µM] | MIC [5] [µg/mL] | Stability [6] | Activity [7] | Activity [8] | MIC [9] [µg/mL] | IC50 [10] [µM] | IC50 [11] [µM] |
| --- | --- | --- | --- | --- | --- | --- | --- | --- | --- | --- | --- |
| CCCCCCCCC(=O)Nc1nc2c(s1)CCc1cc(OC)ccc1-2 | > 50 | > 50 | > 50 | > 50 | – | – | – | – | – | – | – |
| COc1ccc2c(c1)CCc1sc(N/C=N\O)nc1-2 | > 50 | > 50 | 1.33 | 5.35 | > 200 | Stable | – | – | – | – | – |
| COc1ccc2c(c1)OC(c1ccccc1)c1sc(N/C=N\O)nc1-2 (configuration not stated) | > 50 | 9.7 | > 50 | 6.7 | > 200 | – | – | – | – | – | – |
| COc1ccc2c(c1)-c1nc(NC=NO)sc1CC2 | 2.33 | > 50 | 0.64 | 1.9 | 200 (≈ 726 µM) | Stable | – | – | – | – | – |
| O/N=C\Nc1nc2c(s1)CCOc1cc3c(cc1-2)OCO3 | 3.13 | 24.5 | 0.38 | 1.26 | > 200 | Stable | Active | Active | – | – | – |
| O=C1C(Br)=C(Br)C(=O)c2ccccc21 [2,3-Dibromo-1,4-naphthoquinone] | – | – | 0.71 | 1.14 | 25 (≈ 79.1 µM) | – | – | – | – | – | – |
| CCCCCCCCC(=O)Nc1nc2c(s1)CCc1ccccc1-2 | > 50 | > 50 | > 50 | > 50 | – | – | – | – | – | – | – |
| O/N=C\Nc1nc2c(s1)COc1cc3c(cc1-2)OCO3 | 4.4 | > 10 | 0.73 | 1.43 | 100 (≈ 343 µM) | – | Active | Active | – | – | – |
| COc1ccc(-c2csc(N/C=N\O)n2)cc1OC | 7 | > 20 | 6.6 | > 20 | 200 (≈ 716 µM) | – | – | – | – | – | – |
| COc1ccc2c(c1)CCc1sc(N)nc1-2 | > 50 | > 50 | > 50 | > 50 | – | – | – | – | – | – | – |
| COc1ccc2c(c1)CCc1sc(NC(=O)[C@H](C)O)nc1-2 | > 50 | > 50 | > 50 | > 50 | – | – | – | – | – | – | – |
| COc1ccc2c(c1)OCc1sc(N/C=N\O)nc1-2 | > 50 | 4.7 | > 50 | 4.9 | > 200 | – | Active | Active | – | – | – |
| CO[C@@H](C(=O)NCCOc1c(C)cc(C)cc1C)[C@H](O)[C@@H](O)[C@H](O)/C=C/C(C)(C)C | – | – | – | – | – | – | – | – | 18.5 (≈ 43.7 µM) | 0.54 | 6.9 |
| COc1ccc2c(c1)CCc1sc(/N=C/c3ccco3)nc1-2 | > 50 | > 50 | > 50 | > 50 | – | – | – | – | – | – | – |
| O/N=C\Nc1nc2c(s1)CCc1cc3c(cc1-2)OCO3 | 12.5 | > 20 | > 20 | 15.4 | > 200 | – | – | – | – | – | – |
| COc1ccc2c(c1)CCc1sc(/N=C/c3ccccc3O)nc1-2 | > 50 | > 50 | > 50 | > 50 | – | – | – | – | – | – | – |
| COc1ccc2c(c1)Cc1sc(N/C=N\O)nc1-2 | > 50 | > 50 | > 50 | > 50 | 100 (≈ 383 µM) | – | – | – | – | – | – |
| CN(C)/C=N/c1nc2c(s1)CCc1ccccc1-2 | > 50 | 27.7 | 36.3 | 28.9 | – | – | – | – | – | – | – |
| O/N=C\Nc1nc2c(s1)CCc1ccccc1-2 | > 50 | > 50 | 1.05 | 11.5 | 100 (≈ 408 µM) | Stable | – | – | – | – | – |
| O/N=C\Nc1nc2c(s1)CCCc1cc3c(cc1-2)OCO3 | 14.5 | > 50 | 1.4 | 15.4 | > 200 | – | – | – | – | – | – |
| COc1cc2c(cc1OC)-c1nc(N/C=N\O)sc1CC2 | > 50 | 14.6 | 3.77 | 14.6 | > 200 | – | – | – | – | – | – |
| COc1cccc2c1CCc1sc(N/C=N\O)nc1-2 | 10.3 | 11.7 | 1.89 | 11.3 | > 200 | – | – | – | – | – | – |
| COc1ccc2c(c1)CCc1sc(NC(C)=O)nc1-2 | > 50 | > 50 | > 50 | > 50 | – | – | – | – | – | – | – |
| Nc1nc2c(s1)CCc1ccccc1-2 | > 50 | > 50 | > 50 | > 50 | – | – | – | – | – | – | – |
